# Sampled rows, rich in hits. Any-hit rate of the full collection: about 2.2%.
# hK5 inh = inhibitors of human kallikrein 5; Q9Y337; recombinant hK5, fluorogenic AMC substrate cleavage; inhibition, % at 5 µM; 210,000 compounds, 0.59% hits; AID 873;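 active = inhibition of 40% or more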;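 also: 0% = enzyme controls without compound and 100% = no-enzyme blanks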
# FXIIa inh = factor XIIa (human) inhibition; AID 800; inhibition, % at 5 µM; 220,000 compounds, 0.3% hits; P00748; purified FXIIa, Boc-QGR-AMC fluorogenic substrate, 2 h; in the data active = inhibition above about 40%;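 also: 0% = enzyme with no compound and 100% = blank without enzyme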
# Target sequence (P00748 20-372 limits assumed): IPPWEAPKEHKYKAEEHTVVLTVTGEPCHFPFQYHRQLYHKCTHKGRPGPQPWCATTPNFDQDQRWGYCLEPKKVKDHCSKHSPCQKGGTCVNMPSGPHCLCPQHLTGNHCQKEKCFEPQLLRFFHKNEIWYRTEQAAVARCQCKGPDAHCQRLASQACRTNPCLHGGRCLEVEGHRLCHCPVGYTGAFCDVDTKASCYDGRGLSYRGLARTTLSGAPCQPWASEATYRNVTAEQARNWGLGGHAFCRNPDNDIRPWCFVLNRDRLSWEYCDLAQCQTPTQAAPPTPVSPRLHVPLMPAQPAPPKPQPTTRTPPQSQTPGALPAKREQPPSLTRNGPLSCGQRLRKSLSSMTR
# Target sequence (P00748 373-615 limits assumed): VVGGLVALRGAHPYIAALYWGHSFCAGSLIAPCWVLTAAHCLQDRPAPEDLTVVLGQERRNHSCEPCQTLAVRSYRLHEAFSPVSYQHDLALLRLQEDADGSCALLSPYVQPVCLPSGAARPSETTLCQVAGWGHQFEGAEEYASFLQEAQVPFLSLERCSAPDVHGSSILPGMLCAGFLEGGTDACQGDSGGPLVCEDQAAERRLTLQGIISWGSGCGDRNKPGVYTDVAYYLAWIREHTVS
# thrombin 1536 = inhibitors of human thrombin; alpha-thrombin, Boc-VPR-AMC fluorogenic substrate cleavage; inhibition, % at 5 µM; 220,000 compounds, 0.26% hits; AID 1046;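 active = inhibition at or above 40%; inactive = inhibition below 40%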;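 also: 0% = enzyme with no compound and 100% = wells without enzyme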
#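 Material: human alpha-thrombin protein. Incubation: reaction at ambient temperature. Technique: fluorescence of released AMC, ex 355 nm, em 460 nm. Control set: no-compound enzyme wells and no-enzyme blanks. Also added: Boc-VPR-AMC substrate, 15 µM final. Buffer or medium: pH 7.5 Tris (50 mM) with NaCl 150 mM, Tween 20 0.05%.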
# Wee1 degr inh = blocks degradation of human Wee1 kinase; 220,000 compounds, 1.2% hits; HeLa Luc-Wee1K328M stability, luciferase luminescence; 100% = proteasome inhibitor MG132 effect; reporter increase, % at 5 µM;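 active = activation above the mean of all tested compounds plus 3 SD, set per screening run, cut at about 8.8% in these data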;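 also: cells exposed to compound for 20 h before luminescence read; 0% = DMSO alone and 100% = MG132 at 30 µM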
# FXIa inh 1536 = blocks human coagulation factor XIa protease activity | 220,000 compounds, 0.14% hits | inhibition, % at 5 µM | P03951 | purified FXIa, Boc-Glu-Ala-Arg-AMC fluorogenic substrate;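 active = inhibition of at least 40%; inactive = inhibition below 40%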;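 also: fluorescence of freed AMC excited at 355 nm; 0% = enzyme without compound and 100% = no enzyme blank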
# Active calls of the source: *; . = no result given.
SMILES,hK5 inh,FXIIa inh,thrombin 1536,Wee1 degr inh,FXIa inh 1536
CCOC(=O)c1cc(-c2ccc(C)cc2)n(CC(=O)NCc2ccco2)c1C,54.2*,29.3,12.2,-1.7,7.4
Clc1ccc(-n2cc(COCc3ccccc3)nn2)cc1,45.8*,6.6,-4.8,-1.7,-1.1
Cc1c(C#N)c(O)n(C)c(=O)c1N=Nc1ccc(S(N)(=O)=O)cc1,24.8,29.3,56.6*,-0.6,25.2
O=C(Cc1ccc(Cl)cc1)OCc1nnc(-c2ccccc2)o1,-17.2,-3.7,1.0,-1.8,1.7
C/C(=C\c1ccccc1)C(=O)Nc1nccs1,-3.5,3.3,-4.5,-1.4,-2.5
Cc1nc2ccccc2nc1OCc1ccc([N+](=O)[O-])cc1,-17.4,-4.4,1.4,10.1*,-3.4
S=C1NC[C@H](CC2CCCCC2)N1CCc1cccc2ccccc12,-2.0,0.4,-9.9,.,-4.5
Cc1ccc(-c2nnn(CC(=O)N(c3ccccc3)C(C(=O)NCC3CCCO3)c3cccs3)n2)o1 (stereo not given),-8.6,4.1,-8.4,-5.2,-3.4
CSc1nc(Sc2ccc(Cl)cc2)c2ccccc2n1,61.7*,14.5,20.3,0.1,10.6
CSc1ccc(CN2CCN(CCC(C)C)C(CCO)C2)cc1 (stereo not given),.,16.2,2.6,10.2*,1.9
Cc1cccc(-c2nsc(SCC(=O)NCC3CCCO3)n2)c1 (stereo not given),-2.9,5.3,-10.5,9.5*,-7.9
CS(=O)(=O)N(CC(=O)NCc1ccco1)Cc1ccc(Cl)cc1,78.3*,8.9,8.1,-0.4,0.4
Cc1c(C)n(CCC#N)c2ccccc12,-13.6,42.8*,-9.4,-1.8,31.8
COc1ccc(OC)c(N=C(N)N=C(N)N)c1,.,6.6,-6.8,0.9,-2.8
CCOc1ccc(C(=O)n2cnnc2N)cc1,41.4*,37.8,-3.2,1.2,6.6
CCCC(=O)N=C1SC2CS(=O)(=O)CC2N1c1ccc(CC)cc1 (stereo not given),-8.6,41.4*,-6.4,0.8,26.3
CC(=O)c1ccc(NC(=O)c2noc3c2CCC3)cc1,-20.8,-0.6,-0.5,10.0*,-7.7
COc1ccc2nc(NCc3ccccc3)[nH]c2c1,-23.0,5.7,-3.2,2.1,-0.1
O=C(O)c1ccccc1C(=O)NC1Cc2ccccc2C1,-2.3,8.5,-2.1,-3.2,2.5
CCC1CCCCN1C(=O)CCc1nnc(Cc2cc(OC)ccc2OC)o1 (stereo not given),0.1,3.5,-4.2,4.3,-0.2
COc1c(/C=N/NC(=O)c2ccncc2)c(CCN(C)C(C)=O)cc2c1OCO2,17.6,0.8,-3.6,-1.6,13.1
CCOC(=O)CSc1ccc(C(=O)Nc2ccc(OC)cc2)cn1,24.5,10.2,12.6,9.4*,5.5
CN(C)S(=O)(=O)Oc1ccsc1C(=O)Nc1ccc(Br)cc1,-7.9,5.9,-8.3,-0.2,-3.1
CCOc1ccccc1NC(=O)CN1C(=O)COc2ccc(Cl)cc21,42.5*,19.1,29.2,-0.5,16.6
CN(C)S(=O)(=O)Oc1ccsc1C(=O)Nc1cccc(Cl)c1,5.6,47.3*,-0.6,-1.4,19.4
SMILES,hK5 inh,FXIIa inh,thrombin 1536,Wee1 degr inh,FXIa inh 1536
CC(C)Oc1cccc(-c2cc(C(=O)N3CCN(c4ncccn4)CC3)c3ccccc3n2)c1,-3.1,8.7,1.7,9.3*,-1.7
Cc1c(C#N)c(O)n(CCO)c(=O)c1N=Nc1ccccc1,5.3,7.4,-4.1,-1.0,6.1
O=C(Nc1ccc2c(c1)CCC2)c1c(F)cccc1Cl,15.1,13.1,12.5,8.9*,5.5
COC(=O)Cc1cc(=O)oc2cc(O)ccc12,-32.2,-21.8,-31.2,-2.2,-29.7
O=C(c1ccc([N+](=O)[O-])cc1)n1nc(-c2ccccc2)nc1NCc1ccc(F)cc1,-6.1,0.1,52.3*,-1.5,-0.8
CN(CCOC(=O)/C=C/c1ccccc1)C(C)(C)C,-17.0,5.1,-8.1,-0.3,-7.7
CN(C)c1ccc(C(=S)N2CCN(c3ccc([N+](=O)[O-])cc3)CC2)cc1,30.7,48.7*,13.1,6.5,51.9*
Cc1ccc(C(=O)N/C(=C/c2ccc(-c3cccc([N+](=O)[O-])c3)o2)C(=O)NC(C)(C)C)cc1,-13.4,42.8*,-6.7,6.3,33.3
COc1ccc(/C=c2\s/c(=C\C(=O)C(C)(C)C)[nH]c2=O)cc1O,5.8,10.5,1.5,-0.5,4.5
O=C(Cn1nnc(-c2ccncc2)n1)NCCc1ccccc1,47.6*,8.6,9.7,-1.0,-1.7
CN(CC(=O)Nc1ccc(C#N)cc1)Cc1ccc(Cl)cc1,1.5,6.6,4.1,1.7,3.2
O=[N+]([O-])c1ccc(C(=S)N2CCN(c3ccc(F)cc3)CC2)cc1,-7.2,0.2,-0.9,-0.6,-5.0
O=C(NNc1cc(Cl)ccc1Cl)c1c(F)cccc1Cl,35.2,42.3*,8.2,1.4,31.9
Cc1ccc(C(C)C)c(OCC(=O)N2CCOCC2)c1,5.6,0.4,-7.7,9.2*,-2.3
CCN(CC)c1ccc(NC(=O)C2=CCN(S(=O)(=O)c3ccc(F)cc3)CC2)c(C)c1,-13.2,-4.8,-2.4,-1.8,-4.9
CCN1CCCC1CNC(=O)C1CCN(C(=O)c2cc3sccc3n2Cc2ccc(F)cc2)CC1 (stereo not given),4.5,7.0,-5.2,11.8*,1.8
CC(NC(=O)C1CCN(S(=O)(=O)N2CCCCCC2)CC1)c1ccccc1 (stereo not given),-2.0,0.0,-2.7,1.8,1.6
Cc1ccccc1N(CC(=O)NC1CCCC1)C(=O)C1(C)CC(=O)N=C2C=CC=CN21 (stereo not given),-2.6,5.0,-7.1,-2.1,4.8
CCCN(CC(=O)Nc1cc(Cl)cc(Cl)c1)CC(=O)Nc1ccc(F)c(F)c1F,-0.7,7.8,-8.4,0.1,-0.2
CCCC(=O)Nc1nc2ccc(NC(=O)c3ccc(Br)o3)cc2s1,2.8,10.4,1.5,9.5*,4.0
CCC(C)[C@H](NC(=O)OC(C)(C)C)C(=O)N/N=C/C1=Cc2ccccc2OC1 (stereo not given in full),0.5,2.9,-6.5,-0.4,-0.8
Cc1cccn2c(=O)c(/C=C(\C#N)C(=O)NC3CCS(=O)(=O)C3)c(N3CCC(C)CC3)nc12 (stereo not given),-91.3,-21.1,-23.5,2.1,-12.3
Cc1cc(-c2nnnn2-c2cc(Cl)cc(Cl)c2)no1,-6.4,2.1,-7.6,1.5,-3.4
O=C(NCCCN1CCOCC1)c1cc(-c2ccc3c(c2)OCO3)nc2ccccc12,0.6,3.5,-0.8,10.7*,7.4
COc1ccc(CN2CCNC(=O)C2CC(=O)N2CCCO2)c(OC)c1 (stereo not given),2.2,0.8,-12.6,2.6,-3.6
CCOc1ccc(CNc2ccc(S(N)(=O)=O)cc2)cc1,-5.1,3.1,1.3,1.9,-0.4
O=C(Cn1nnc(-c2cccs2)n1)NCCc1ccccc1,-13.1,17.2,-1.9,4.1,8.2
O=C(CCCCCNc1nc(=S)[nH]c2ccccc12)NCCc1ccccc1,-27.0,10.1,0.3,0.7,8.1
N#Cc1cnn(Cc2ccccc2)c1N,-22.9,-0.2,8.8,-0.3,-16.9

# Screens from PubChem BioAssay.
